Source: ChEMBL document CHEMBL4196055, “Synthesis and biological evaluation of α-santonin derivatives as anti-hepatoma agents” (Eur J Med Chem, 2018)

What was measured:
HepG2 [1] = assay: Antiproliferative activity against human HepG2 cells at 10 uM after 24 hrs by CCK-8 assay relative to control; format: functional
Method in brief: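 HepG-2 grown in DMEM with 10% FBS and penicillin/streptomycin (37 °C, 5% CO2). Seeded 2 × 10^5 cells/well for 24 h, then given a single 10 μM dose or 1% DMSO vehicle for 24 h. CCK-8 reagent for 1 h, A450 read, and percent inhibition calculated against untreated control cells.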

[2] = Antiproliferative activity against human QSG7701 cells after 24 hrs by CCK-8 assay; format: cell-based; conditions: QSG7701, 24 h
Method in brief: (§1)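 Cells in 10% FBS medium with penicillin/streptomycin at 37 °C, 5% CO2; HepG-2 in DMEM, QGY-7703, SMMC-7721 and QSG-7701 in RPMI 1640. Seeded 2 × 10^5 cells/well, grown 24 h, then exposed to five concentrations of compound or 1% DMSO vehicle for 24 h. CCK-8 added for 1 h, absorbance read at 450 nm; IC50 derived from the 5-dose data.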

HepG2 [3] = assay: Antiproliferative activity against human HepG2 cells after 24 hrs by CCK-8 assay; format: functional, cell-based; conditions: HepG2, 24 h; method in brief: as §1
SMMC-7721 = assay: Antiproliferative activity against human SMMC7721 cells after 24 hrs by CCK-8 assay; format: functional, cell-based; conditions: SMMC-7721, 24 h; method in brief: as §1
QGY-7703 [4] = assay: Antiproliferative activity against human QGY7703 cells after 24 hrs by CCK-8 assay; format: functional, cell-based; conditions: QGY-7703, 24 h; method in brief: as §1
QGY-7703 [5] = assay: Induction of apoptosis in human QGY7703 cells assessed as necrotic cells at 15 uM after 24 hrs by Annexin-V FITC/propidium iodide staining based flow cytometric analysis (reference value: 0.6 to 0.7%); format: functional
Method in brief: (§2)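 Assay in QGY-7703 cells kept in RPMI 1640 with 10% FBS. Seeded at 5 × 10^5 cells/well for 24 h, then treated for 24 h with 5, 10 or 15 μM compound, DMSO as control. Annexin V-FITC/PI staining for 15 min at room temperature in the dark, then immediate flow cytometry to count the apoptotic fractions.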

QGY-7703 [6] = assay: Induction of apoptosis in human QGY7703 cells assessed as early apoptotic cells at 15 uM after 24 hrs by Annexin-V FITC/propidium iodide staining based flow cytometric analysis (reference value: 0.8 to 1%); format: functional; method in brief: as §2
QGY-7703 [7] = assay: Induction of apoptosis in human QGY7703 cells assessed as late apoptotic cells at 10 uM after 24 hrs by Annexin-V FITC/propidium iodide staining based flow cytometric analysis (reference value: 4.1 to 4.3%); format: functional; method in brief: as §2
QGY-7703 [8] = assay: Induction of apoptosis in human QGY7703 cells assessed as viable cells at 5 uM after 24 hrs by Annexin-V FITC/propidium iodide staining based flow cytometric analysis (reference value: 94.2 to 94.3%); format: functional; conditions: QGY-7703, 24 h, read-out: Activity; method in brief: as §2
QGY-7703 [9] = assay: Induction of apoptosis in human QGY7703 cells assessed as necrotic cells at 10 uM after 24 hrs by Annexin-V FITC/propidium iodide staining based flow cytometric analysis (reference value: 0.6 to 0.7%); format: functional; method in brief: as §2
QGY-7703 [10] = assay: Induction of apoptosis in human QGY7703 cells assessed as viable cells at 10 uM after 24 hrs by Annexin-V FITC/propidium iodide staining based flow cytometric analysis (reference value: 94.2 to 94.3%); format: functional; conditions: QGY-7703, 24 h, read-out: Activity; method in brief: as §2
QGY-7703 [11] = assay: Induction of apoptosis in human QGY7703 cells assessed as late apoptotic cells at 15 uM after 24 hrs by Annexin-V FITC/propidium iodide staining based flow cytometric analysis (reference value: 4.1 to 4.3%); format: functional; method in brief: as §2
QGY-7703 [12] = assay: Induction of apoptosis in human QGY7703 cells assessed as viable cells at 15 uM after 24 hrs by Annexin-V FITC/propidium iodide staining based flow cytometric analysis (reference value: 94.2 to 94.3%); format: functional; conditions: QGY-7703, 24 h, read-out: Activity; method in brief: as §2
QGY-7703 [13] = assay: Induction of apoptosis in human QGY7703 cells assessed as late apoptotic cells at 5 uM after 24 hrs by Annexin-V FITC/propidium iodide staining based flow cytometric analysis (reference value: 4.1 to 4.3%); format: functional; method in brief: as §2
QGY-7703 [14] = assay: Induction of apoptosis in human QGY7703 cells assessed as early apoptotic cells at 10 uM after 24 hrs by Annexin-V FITC/propidium iodide staining based flow cytometric analysis (reference value: 0.8 to 1%); format: functional; method in brief: as §2
QGY-7703 [15] = assay: Induction of apoptosis in human QGY7703 cells assessed as necrotic cells at 5 uM after 24 hrs by Annexin-V FITC/propidium iodide staining based flow cytometric analysis (reference value: 0.6 to 0.7%); format: functional; method in brief: as §2
QGY-7703 [16] = assay: Induction of apoptosis in human QGY7703 cells assessed as early apoptotic cells at 5 uM after 24 hrs by Annexin-V FITC/propidium iodide staining based flow cytometric analysis (reference value: 0.8 to 1%); format: functional; method in brief: as §2

Structure (SMILES) | Activity (HepG2 [1]) | IC50 [2] | IC50 (HepG2 [3]) | IC50 (SMMC-7721) | IC50 (QGY-7703 [4]) | further results
C=C1C(=O)O[C@@H]2C3=C(C)[C@@H](OC(=O)/C=C/c4ccc(OCCC)cc4)CC3[C@](C)(OC(C)=O)CC[C@@H]12 (some centres undefined) | 47.78% | – | – | – | – | –
C=C1C(=O)O[C@@H]2C3=C(C)[C@@H](OC(=O)c4ccc(OC(F)(F)F)cc4)CC3[C@](C)(OC(C)=O)CC[C@@H]12 (some centres undefined) | 69.25% | 36.8 µM | 7.54 µM | 6.1 µM | 11.3 µM | –
C=C1C(=O)O[C@@H]2C3=C(C)[C@@H](OC(=O)c4ccc(CCCCC)cc4)CC3[C@](C)(OC(C)=O)CC[C@@H]12 (some centres undefined) | 58.08% | 38.5 µM | 10.8 µM | 18.7 µM | 7.19 µM | –
C=C1C(=O)O[C@@H]2C3=C(C)[C@@H](OC(=O)/C=C/c4ccc(C)cc4)CC3[C@](C)(OC(C)=O)CC[C@@H]12 (some centres undefined) | 72.03% | > 100 µM | 8.67 µM | 5.06 µM | 10.6 µM | –
C=C1C(=O)O[C@@H]2C3=C(C)[C@@H](OC(=O)c4ccc(CCCC)cc4)CC3[C@](C)(OC(C)=O)CC[C@@H]12 (some centres undefined) | 67.53% | 45.1 µM | 10.3 µM | 7.46 µM | 7.2 µM | –
C=C1C(=O)O[C@@H]2C3=C(C)[C@@H](OC(=O)c4ccc(C#N)cc4)CC3[C@](C)(OC(C)=O)CC[C@@H]12 (some centres undefined) | 62.58% | > 100 µM | 9.14 µM | 6.7 µM | 22.8 µM | –
C=C1C(=O)O[C@@H]2C3=C(C)[C@@H](OC(=O)/C=C/c4ccc(SC)cc4)CC3[C@](C)(OC(C)=O)CC[C@@H]12 (some centres undefined) | 36.24% | – | – | – | – | –
C=C1C(=O)O[C@@H]2C3=C(C)[C@@H](OC(=O)c4ccc(C)cc4)CC3[C@](C)(OC(C)=O)CC[C@@H]12 (some centres undefined) | 58.47% | > 100 µM | 8.52 µM | 6.49 µM | 12.2 µM | –
O=c1[nH]cc(F)c(=O)[nH]1 [FLUOROURACIL] | 50.58% | 6.92 µM | – | 12.5 µM | 14.2 µM | Activity (QGY-7703 [5]): 0.4%; Activity (QGY-7703 [6]): 23%; Activity (QGY-7703 [7]): 11.1%; viability at 5 µM (QGY-7703 [8]): 88.4%; Activity (QGY-7703 [9]): 0.1%; viability at 10 µM (QGY-7703 [10]): 76.3%; Activity (QGY-7703 [11]): 35.5%; viability at 15 µM (QGY-7703 [12]): 41.1%; Activity (QGY-7703 [13]): 0.9%; Activity (QGY-7703 [14]): 12.6%; Activity (QGY-7703 [15]): 0%; Activity (QGY-7703 [16]): 10.7%
C=C1C(=O)O[C@@H]2C3=C(C)[C@@H](OC(=O)c4ccc(OC)cc4)CC3[C@](C)(OC(C)=O)CC[C@@H]12 (some centres undefined) | 53.03% | > 100 µM | 12.2 µM | 8.93 µM | 22.3 µM | –
C=C1C(=O)O[C@@H]2C3=C(C)[C@@H](OC(=O)c4ccc(C(F)(F)F)cc4)CC3[C@](C)(OC(C)=O)CC[C@@H]12 (some centres undefined) | 72.42% | 41.1 µM | 5.63 µM | 5.49 µM | 5.64 µM | –
C=C1C(=O)O[C@@H]2C3=C(C)[C@@H](OC(=O)c4ccc(CCC)cc4)CC3[C@](C)(OC(C)=O)CC[C@@H]12 (some centres undefined) | 62.47% | 34.3 µM | 10.1 µM | 6.52 µM | 8.33 µM | –
C=C1C(=O)O[C@@H]2C3=C(C)[C@@H](OC(=O)/C=C/c4ccc(F)cc4)CC3[C@](C)(OC(C)=O)CC[C@@H]12 (some centres undefined) | 67.53% | > 100 µM | 9.98 µM | 5.8 µM | 12.2 µM | –
C=C1C(=O)O[C@@H]2C3=C(C)[C@@H](OC(=O)c4ccc(CC)cc4)CC3[C@](C)(OC(C)=O)CC[C@@H]12 (some centres undefined) | 42.33% | – | – | – | – | –
C=C1C(=O)O[C@@H]2C3=C(C)[C@@H](OC(=O)c4ccc(C(C)C)cc4)CC3[C@](C)(OC(C)=O)CC[C@@H]12 (some centres undefined) | 37.86% | – | – | – | – | –
C=C1C(=O)O[C@@H]2C3=C(C)[C@@H](OC(=O)/C=C/c4ccc([N+](=O)[O-])cc4)CC3[C@](C)(OC(C)=O)CC[C@@H]12 (some centres undefined) | 42.67% | – | – | – | – | –
C=C1C(=O)O[C@@H]2C3=C(C)[C@@H](OC(=O)/C=C/c4ccc(Br)cc4)CC3[C@](C)(OC(C)=O)CC[C@@H]12 (some centres undefined) | 61.39% | 91.3 µM | 11.7 µM | 6.09 µM | 8.91 µM | –
C=C1C(=O)O[C@@H]2C3=C(C)[C@@H](OC(=O)c4ccc(C(C)(C)C)cc4)CC3[C@](C)(OC(C)=O)CC[C@@H]12 (some centres undefined) | 64.41% | 48.5 µM | 11.1 µM | 9.37 µM | 5.13 µM | –
C=C1C(=O)O[C@@H]2C3=C(C)[C@@H](OC(=O)c4ccc(F)cc4)CC3[C@](C)(OC(C)=O)CC[C@@H]12 (some centres undefined) | 78.61% | 39 µM | 6.2 µM | 4.97 µM | 6.78 µM | –
C=C1C(=O)O[C@@H]2C3=C(C)[C@@H](OC(=O)/C=C/c4ccc(C#N)cc4)CC3[C@](C)(OC(C)=O)CC[C@@H]12 (some centres undefined) | 48.53% | – | – | – | – | –
C=C1C(=O)O[C@@H]2C3=C(C)[C@@H](OC(=O)c4ccc(I)cc4)CC3[C@](C)(OC(C)=O)CC[C@@H]12 (some centres undefined) | 63.11% | 36.5 µM | 7.57 µM | 4.18 µM | 9 µM | –
C=C1C(=O)O[C@@H]2C3=C(C)[C@@H](OC(=O)c4ccccc4)CC3[C@](C)(OC(C)=O)CC[C@@H]12 (some centres undefined) | 68.47% | > 100 µM | 7.99 µM | 5.99 µM | 13 µM | –
C=C1C(=O)O[C@@H]2C3=C(C)[C@@H](OC(=O)/C=C/c4ccc(OC)cc4)CC3[C@](C)(OC(C)=O)CC[C@@H]12 (some centres undefined) | 61.14% | > 100 µM | 12.1 µM | 5.41 µM | 11.8 µM | –
C=C1C(=O)O[C@@H]2C3=C(C)[C@@H](OC(=O)c4ccc(Br)cc4)CC3[C@](C)(OC(C)=O)CC[C@@H]12 (some centres undefined) | 71.06% | 51.9 µM | 7.41 µM | 6.54 µM | 13.7 µM | –
C=C1C(=O)O[C@@H]2C3=C(C)[C@@H](OC(=O)/C=C/c4ccc(OCC)cc4)CC3[C@](C)(OC(C)=O)CC[C@@H]12 (some centres undefined) | 49.75% | – | – | – | – | –
C=C1C(=O)O[C@@H]2C3=C(C)[C@@H](OC(=O)/C=C/c4ccccc4)CC3[C@](C)(OC(C)=O)CC[C@@H]12 (some centres undefined) | 56.11% | > 100 µM | 16.2 µM | 6.43 µM | 18.8 µM | –
C=C1C(=O)O[C@@H]2C3=C(C)[C@@H](O)CC3[C@](C)(OC(C)=O)CC[C@@H]12 (some centres undefined) | 32.02% | – | – | – | – | –
C=C1C(=O)O[C@@H]2C3=C(C)[C@@H](OC(=O)/C=C/c4ccc(C(F)(F)F)cc4)CC3[C@](C)(OC(C)=O)CC[C@@H]12 (some centres undefined) | 71.14% | 43.3 µM | 6.79 µM | 6.12 µM | 12.7 µM | –
